Source: ChEMBL document CHEMBL1795311, “Synthesis, antiproliferative activity, and mechanism of action of a series of 2-{[(2E)-3-phenylprop-2-enoyl]amino}benzamides” (Eur J Med Chem, 2011)
Calls of active or inactive are those of the source. The calls are words filed in the database; no cut-off is given here.

Columns and labels:
Bos taurus [1] = species on record: Bos taurus; test: Inhibition of purified bovine brain tubulin microtubule assembly up to 40 uM
Method in brief: (§1)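 Purified bovine brain tubulin. Reaction mixtures preincubated at 30 °C without GTP, chilled on ice, then given 0.4 mM GTP at 0 °C. Temperature jumped to 30 °C and held 20 min while turbidity was followed spectrophotometrically. Maximal rate and extent of assembly compared with a control run in the same experiment. Concentrations tested up to 40 μM.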

K562 [2] = test: Induction of apoptosis in human K562 cells assessed as accumulation of hypodiploid nuclei after 48 hrs by FITC- conjugated annexin-V/propidium iodide based flow cytometry; format: functional, cell-based; conditions: K562, 48 h
Method in brief: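 K562 cells treated with various concentrations for 48 h. Apoptosis scored as the percentage of hypodiploid nuclei in the sub-G0–G1 peak after hypotonic propidium iodide staining (50 μg/ml in 0.1% sodium citrate, 0.03% NP-40, 30 min), measured by flow cytometry. Annexin-V-FITC/PI staining, 15 min at 20 °C, also read by flow cytometry. Mean ±SE shown.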

SN12C = test: Growth inhibition of human SN12C cells after 48 hrs by SRB assay; format: functional
Method in brief: (§2)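 Run by the NCI Developmental Therapeutics Program: cells in RPMI 1640 with 5% FBS and 2 mM L-glutamine, plated at 5000–40,000 cells/well and grown 24 h before dosing. Drug (DMSO stock) given at five concentrations for 48 h at 37 °C, 5% CO2. Adherent cells fixed with cold TCA, stained with 0.4% SRB and read at 515 nm. GI50, TGI and LC50 taken from the time-zero, control and treated absorbances.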

K562 [3] = test: Cell cycle distribution in human K562 cells assessed as blocked at M phase at 1 uM after 24 hrs by ethidium bromide/acridine orange staining (reference value: 1%); format: functional
Method in brief: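 K562 exposed to 1 μM for 24 h, then stained with ethidium bromide and acridine orange. The percentage of cells arrested in mitosis was scored morphologically; untreated cells served as control.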

UACC-62 = test: Growth inhibition of human UACC62 cells after 48 hrs by SRB assay; format: functional; conditions: UACC-62, 48 h; method in brief: as §2
ACHN = test: Growth inhibition of human ACHN cells after 48 hrs by SRB assay; format: functional
Method in brief: (§3)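 NCI DTP panel cells grown in RPMI 1640 with 5% FBS and 2 mM L-glutamine, preincubated 24 h, then given five concentrations (10-fold or ½-log dilutions from DMSO stock) for 48 h at 37 °C. Cells fixed with TCA, stained with SRB, absorbance read at 515 nm, with time-zero plates as reference.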

A498 = test: Growth inhibition of human A498 cells after 48 hrs by SRB assay; format: functional; conditions: A498, 48 h; method in brief: as §3
786-0 = test: Growth inhibition of human 786-0 cells after 48 hrs by SRB assay; format: functional; conditions: 786-0, 48 h; method in brief: as §3
HL-60 = test: Growth inhibition of human HL60 cells after 48 hrs by SRB assay; format: functional; conditions: HL-60, 48 h; method in brief: as §3
K562 [4] = test: Induction of apoptosis in human K562 cells assessed as induction in morphological alterations at 2 uM after 24 hrs ny phase contrast invertoscope; format: functional, cell-based
Method in brief: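 Living K562 cells in culture medium, exposed 24 h to 2, 5 or 10 μM or left untreated, then viewed by phase contrast invertoscope at 40× magnification for morphologic alterations.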

Mus musculus = test: Toxicity in non-tumorated mouse at 400 mg/kg; format: organism-based; parameters: dose 400 mg/kg; conditions: in vivo
Method in brief: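 Run by the NCI in vivo toxicity assay in non-tumored mice, at a dose of 400 mg/kg.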

PtK2 [5] = test: Inhibition of tubulin polymerization in Potorous tridactylus PtK2 cells assessed as microtubule disruption at 10 uM after 24 hrs by immunofluorescence microscopy; format: cell-based
Method in brief: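 PtK2 (Potorous tridactylis kidney) cells treated 24 h at 37 °C at 10 μM. Then fixed and stained directly with Cy3-anti-β-tubulin and FITC-anti-β-actin monoclonal antibodies and imaged by epifluorescence microscopy. Combretastatin A-4 (1 μM) and latrunculin A (1 μM) used as references.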

Bos taurus [6] = species on record: Bos taurus; test: Inhibition of purified bovine brain tubulin polymerization by turbidimetry; method in brief: as §1
SNB-75 = test: Growth inhibition of human SNB75 cells after 48 hrs by SRB assay; format: functional; conditions: SNB-75, 48 h; method in brief: as §2
K562 [7] = test: Cell cycle distribution in human K562 cells assessed as decrease in accumulation at G0/G1 phase at 1 to 4 uM after 24 hrs by flow cytometry; format: functional, cell-based
Method in brief: (§4)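 K562 exposed 24 h to 1, 2 or 4 μM. Washed cells resuspended in hypotonic propidium iodide (50 μg/ml in 0.1% sodium citrate plus 0.03% NP-40), incubated 30 min. DNA-content histograms acquired by flow cytometry give the G0–G1, S and G2-M fractions.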

K562 [8] = test: Cell cycle distribution in human K562 cells assessed as increase in accumulation at G2/M phase at 1 to 4 uM after 24 hrs by flow cytometry; format: functional, cell-based; method in brief: as §4
UACC-257 = test: Growth inhibition of human UACC257 cells after 48 hrs by SRB assay; format: functional; conditions: UACC-257, 48 h; method in brief: as §2
HCC 2998 = test: Growth inhibition of human HCC2998 cells after 48 hrs by SRB assay; format: functional; conditions: HCC 2998, 48 h; method in brief: as §3
UO-31 = test: Growth inhibition of human UO31 cells after 48 hrs by SRB assay; format: functional; conditions: UO-31, 48 h; method in brief: as §2
PtK2 [9] = test: Binding affinity to actin in Potorous tridactylus PtK2 cells at 10 uM; format: cell-based
Method in brief: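 PtK2 (Potorous tridactylus kidney) cells treated 24 h at 37 °C, then fixed and stained by direct immunofluorescence with Cy3-anti-β-tubulin and FITC-anti-β-actin monoclonals. Microtubule and microfilament networks were examined by epifluorescence microscopy.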

HCT-116 = test: Growth inhibition of human HCT116 cells after 48 hrs by SRB assay; format: functional; conditions: HCT-116, 48 h; method in brief: as §3
MDA-MB-468 = test: Growth inhibition of human MDA-MB-468 cells after 48 hrs by SRB assay; format: functional; conditions: MDA-MB-468, 48 h; method in brief: as §3
NCI/ADR-RES = test: Growth inhibition of human NCI/ADR-RES cells after 48 hrs by SRB assay; format: functional; method in brief: as §3
MDA-MB-435 = test: Growth inhibition of human MDA-MB-435 cells after 48 hrs by SRB assay; format: functional; conditions: MDA-MB-435, 48 h; method in brief: as §3

Row | Compound | GI50 (SN12C) | GI50 (UACC-62) | GI50 (ACHN) | GI50 (A498) | GI50 (786-0) | GI50 (HL-60) | GI50 (SNB-75) | GI50 (UACC-257) | GI50 (HCC 2998) | GI50 (UO-31) | GI50 (HCT-116) | also measured
1 | NC(=O)c1cc(I)ccc1NC(=O)/C=C/c1ccccc1 | 635 nM | 632 nM | 3700 nM | 2700 nM | 1430 nM | 54.2 nM | 245 nM | 14300 nM | 1250 nM | 3530 nM | 430 nM | Activity (Bos taurus [1]): inactive; AC50 (K562 [2]): 3700 nM; Activity (K562 [3]): 35%; Activity (K562 [4]): Active; Activity (Mus musculus): Non-toxic; Activity (PtK2 [5]): Active; Activity (Bos taurus [6]): Active; Activity (K562 [7]): Active; Activity (K562 [8]): Active; Activity (PtK2 [9]): Active
2 | NC(=O)c1cc(Cl)ccc1NC(=O)/C=C/c1ccccc1 | 3960 nM | 2520 nM | 4750 nM | 3610 nM | 2320 nM | 1420 nM | 1840 nM | 15100 nM | 487 nM | 3570 nM | 1980 nM | GI50 (MDA-MB-468): 1170 nM; GI50 (NCI/ADR-RES): 2240 nM; GI50 (MDA-MB-435): 492 nM
